Laboratory results from ChEMBL document CHEMBL1145801, “Inhibition of Cdc25 phosphatases by indolyldihydroxyquinones” (J Med Chem, 2003).
pIC50, pKi: −log10 of the molar value.

How the values were obtained:
[1] = biological target: T1, M-phase inducer phosphatase 3 (Homo sapiens) (UniProt P30307); assay: Percent inhibition against Cdc25C phosphatase at 50 uM of compound
T1 sequence (whole entry): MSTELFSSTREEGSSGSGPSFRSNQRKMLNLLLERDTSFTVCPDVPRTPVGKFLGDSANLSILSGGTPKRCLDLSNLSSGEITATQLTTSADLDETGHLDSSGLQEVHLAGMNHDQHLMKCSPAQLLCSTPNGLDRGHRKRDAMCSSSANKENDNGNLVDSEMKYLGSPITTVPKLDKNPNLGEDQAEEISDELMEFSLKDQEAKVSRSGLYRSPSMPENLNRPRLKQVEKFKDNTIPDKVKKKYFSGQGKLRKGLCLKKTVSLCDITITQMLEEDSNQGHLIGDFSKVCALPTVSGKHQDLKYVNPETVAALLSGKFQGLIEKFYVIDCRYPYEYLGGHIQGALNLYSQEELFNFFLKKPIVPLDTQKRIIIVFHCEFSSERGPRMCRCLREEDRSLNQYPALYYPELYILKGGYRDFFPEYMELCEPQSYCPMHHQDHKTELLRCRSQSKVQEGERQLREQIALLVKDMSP
Procedure, shortened: (§1)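 Single-point screen at 50 μM inhibitor against Cdc25A, Cdc25B or Cdc25C with 50 μM 3-O-methylfluorescein phosphate, product followed at 477 nm in time-dependent assays. Activity was compared with a simultaneous no-inhibitor control, and selected compounds were run in duplicate (average error ±7%).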

[2] = biological target: T2, M-phase inducer phosphatase 2 (Homo sapiens) (UniProt P30305); assay: Percent inhibition of cell division cycle 25B at 50 uM; procedure, shortened: as §1
T2 sequence (whole entry): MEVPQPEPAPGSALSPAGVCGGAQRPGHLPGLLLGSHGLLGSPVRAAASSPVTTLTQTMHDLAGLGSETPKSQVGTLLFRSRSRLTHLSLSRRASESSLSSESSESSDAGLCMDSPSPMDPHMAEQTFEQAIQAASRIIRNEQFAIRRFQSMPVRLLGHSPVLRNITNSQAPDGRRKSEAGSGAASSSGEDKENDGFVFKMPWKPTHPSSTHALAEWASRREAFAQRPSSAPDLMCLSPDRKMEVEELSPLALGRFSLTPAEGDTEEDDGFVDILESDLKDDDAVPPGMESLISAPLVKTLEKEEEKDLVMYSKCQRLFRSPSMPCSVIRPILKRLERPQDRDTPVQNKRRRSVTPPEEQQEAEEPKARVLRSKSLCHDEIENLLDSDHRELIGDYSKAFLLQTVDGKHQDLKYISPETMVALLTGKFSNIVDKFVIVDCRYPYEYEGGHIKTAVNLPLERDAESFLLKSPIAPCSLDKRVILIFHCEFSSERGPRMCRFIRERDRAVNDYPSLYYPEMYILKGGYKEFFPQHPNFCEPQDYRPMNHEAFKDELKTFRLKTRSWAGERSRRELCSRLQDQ

[3] = biological target: T3, M-phase inducer phosphatase 1 (Homo sapiens) (UniProt P30304); assay: Percent inhibition of cell division cycle 25A at 50 uM; procedure, shortened: as §1
T3 sequence (whole entry): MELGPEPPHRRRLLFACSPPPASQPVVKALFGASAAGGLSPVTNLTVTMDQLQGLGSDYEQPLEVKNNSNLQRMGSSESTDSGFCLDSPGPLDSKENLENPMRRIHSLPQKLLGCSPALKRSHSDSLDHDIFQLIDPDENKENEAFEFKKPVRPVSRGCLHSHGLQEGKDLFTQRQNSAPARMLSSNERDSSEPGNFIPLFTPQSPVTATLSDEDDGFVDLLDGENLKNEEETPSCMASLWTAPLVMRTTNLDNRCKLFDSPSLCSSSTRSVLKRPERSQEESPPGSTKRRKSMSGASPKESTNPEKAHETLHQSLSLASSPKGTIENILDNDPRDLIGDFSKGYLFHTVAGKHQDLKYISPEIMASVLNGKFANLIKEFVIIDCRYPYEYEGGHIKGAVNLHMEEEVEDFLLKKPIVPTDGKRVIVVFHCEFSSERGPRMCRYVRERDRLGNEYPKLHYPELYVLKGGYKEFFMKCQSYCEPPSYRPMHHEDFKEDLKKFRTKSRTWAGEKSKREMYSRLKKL

[4] = biological target: T4, M-phase inducer phosphatase 1 (Homo sapiens, UniProt P30304); assay: Eight point inhibitory concentration against Cell division cycle 25A was determined
T4 sequence (P30304 whole entry): T3 sequence (whole entry)
Procedure, shortened: (§2)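 Phosphatase activity measured with 3-O-methylfluorescein phosphate at 50 μM (~5 × Km), product formation followed at 477 nm by UV-vis under initial velocity conditions (2–5% turnover) in time-dependent assays. Eight inhibitor concentrations were used, and IC50 was obtained by fitting to a dose–response equation.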

[5] = Inhibitory constant of compound against Cdc25 phosphatase was determined
[6] = biological target: T5, M-phase inducer phosphatase 3 (Homo sapiens, UniProt P30307); assay: Eight point inhibitory concentration against Cell division cycle 25 degree C was determined; procedure, shortened: as §2
T5 sequence (P30307 whole entry): T1 sequence (whole entry)

[7] = biological target: T6, M-phase inducer phosphatase 2 (Homo sapiens, UniProt P30305); assay: Eight point inhibitory concentration against Cell division cycle 25B was determined
T6 sequence (P30305 whole entry): T2 sequence (whole entry)
Procedure, shortened: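 Cdc25B activity read by UV-vis at 477 nm as product formed from 3-O-methylfluorescein phosphate (mFP) at 50 μM (~5 × Km), time-dependent, initial-velocity conditions (2–5% turnover); eight inhibitor concentrations, IC50 fitted to eq 1. Each reaction compared with a simultaneous no-inhibitor control; selected compounds run in duplicate.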

[8] = biological target: T1, M-phase inducer phosphatase 3 (Homo sapiens); assay: Percent inhibition of cell division cycle 25 degree C at 50 uM; procedure, shortened: as §1
[9] = biological target: T6, M-phase inducer phosphatase 2; assay: Inhibitory concentration of compound against Cell division cycle 25B was determined using CDK2-p-TpY/Cyclin A as a substrate
Procedure, shortened: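 Cdc25B dephosphorylation of 300 nM Cdk2-pTpY/CycA protein substrate was run in time-dependent assays at eight inhibitor concentrations to give IC50. Reactions were quenched with TCA, and bovine serum albumin carrier (1 mg/mL) was added only after the quench so that it was absent during inhibitor exposure.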

[10] = biological target: T6, M-phase inducer phosphatase 2; assay: Inhibitory constant of compound against Cell division cycle 25B was determined using mFP as a substrate
[11] = biological target: T7, M-phase inducer phosphatase 2 (Homo sapiens, UniProt P30305); assay: Inhibitory constant of compound against Cell division cycle 25B was determined
[12] = biological target: M-phase inducer phosphatase 2 (Homo sapiens, UniProt P30305, R506L); assay: Inhibitory concentration of compound against mutant R492L of Cell division cycle 25B was determined
Procedure, shortened: (§3)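 Cdc25B catalytic-domain point mutants, a truncated form and wild type were assayed with 3-O-methylfluorescein phosphate as substrate, monitored at 477 nm under initial velocity conditions. Values are the mean of two separate determinations.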

[13] = biological target: T7, M-phase inducer phosphatase 2; assay: Inhibitory concentration of compound against mutant WT of Cell division cycle 25B was determined; procedure, shortened: as §3
[14] = biological target: M-phase inducer phosphatase 2 (Homo sapiens, UniProt P30305, R558L); assay: Inhibitory concentration of compound against mutant R544L of Cell division cycle 25B was determined; procedure, shortened: as §3
[15] = biological target: T8, M-phase inducer phosphatase 2 (Homo sapiens, UniProt P30305, E488Q); assay: Inhibitory concentration of compound against mutant E474Q of Cell division cycle 25B was determined; procedure, shortened: as §3
[16] = biological target: T7, M-phase inducer phosphatase 2; assay: Inhibitory concentration of compound against truncated mutant of Cell division cycle 25B was determined; procedure, shortened: as §3
[17] = biological target: T9, M-phase inducer phosphatase 2 (Homo sapiens, UniProt P30305, F489A); assay: Inhibitory concentration of compound against mutant F475A of Cell division cycle 25B was determined; procedure, shortened: as §3
[18] = biological target: T10, M-phase inducer phosphatase 2 (Homo sapiens, UniProt P30305, R496L); assay: Inhibitory concentration of compound against mutant R482L of Cell division cycle 25B was determined; procedure, shortened: as §3
[19] = biological target: M-phase inducer phosphatase 2 (Homo sapiens, UniProt P30305, Y542F); assay: Inhibitory concentration of compound against mutant Y528F of Cell division cycle 25B was determined; procedure, shortened: as §3
[20] = biological target: M-phase inducer phosphatase 2 (Homo sapiens, UniProt P30305, M545A); assay: Inhibitory concentration of compound against mutant M531A of Cell division cycle 25B was determined; procedure, shortened: as §3
[21] = biological target: M-phase inducer phosphatase 2 (Homo sapiens, UniProt P30305, E492Q); assay: Inhibitory concentration of compound against mutant E478Q of Cell division cycle 25B was determined; procedure, shortened: as §3
[22] = biological target: T9, M-phase inducer phosphatase 2; assay: Inhibitory concentration of compound against mutant F475A of Cdc25B phosphatase was determined
Procedure, shortened: (§4)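 Cdc25B catalytic domain constructs (wild-type, site-directed point mutants, truncated); activity with 3-O-methylfluorescein phosphate at 50 μM (~5 × Km), product read at 477 nm by UV-vis under initial velocity (2–5% turnover); eight inhibitor concentrations, IC50 fitted; values are mean of two determinations.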

[23] = biological target: T7, M-phase inducer phosphatase 2; assay: Inhibitory concentration of compound against mutant WT of Cdc25B phosphatase was determined; procedure, shortened: as §4
[24] = biological target: T6, M-phase inducer phosphatase 2; assay: Inhibitory concentration of compound against Cdc25B phosphatase was determined using CDK2-p-TpY/Cyclin A as a substrate
Procedure, shortened: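 Cdc25B IC50 with Cdk2-pTpY/CycA protein substrate at 300 nM; eight inhibitor concentrations; time-dependent assays; 1 mg/mL BSA carrier added only after TCA quench, not during reaction.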

[25] = biological target: T10, M-phase inducer phosphatase 2; assay: Inhibitory concentration of compound against mutant R482L of Cdc25B phosphatase was determined; procedure, shortened: as §4
[26] = biological target: T8, M-phase inducer phosphatase 2; assay: Inhibitory concentration of compound against mutant E474Q of Cdc25B phosphatase was determined; procedure, shortened: as §4
[27] = biological target: T6, M-phase inducer phosphatase 2; assay: Inhibitory constant of compound against Cdc25B phosphatase was determined using mFP as a substrate
[28] = biological target: T7, M-phase inducer phosphatase 2; assay: Inhibitory concentration of compound against truncated mutant of Cdc25B phosphatase was determined; procedure, shortened: as §4

T10 sequence (P30305 whole entry R496L): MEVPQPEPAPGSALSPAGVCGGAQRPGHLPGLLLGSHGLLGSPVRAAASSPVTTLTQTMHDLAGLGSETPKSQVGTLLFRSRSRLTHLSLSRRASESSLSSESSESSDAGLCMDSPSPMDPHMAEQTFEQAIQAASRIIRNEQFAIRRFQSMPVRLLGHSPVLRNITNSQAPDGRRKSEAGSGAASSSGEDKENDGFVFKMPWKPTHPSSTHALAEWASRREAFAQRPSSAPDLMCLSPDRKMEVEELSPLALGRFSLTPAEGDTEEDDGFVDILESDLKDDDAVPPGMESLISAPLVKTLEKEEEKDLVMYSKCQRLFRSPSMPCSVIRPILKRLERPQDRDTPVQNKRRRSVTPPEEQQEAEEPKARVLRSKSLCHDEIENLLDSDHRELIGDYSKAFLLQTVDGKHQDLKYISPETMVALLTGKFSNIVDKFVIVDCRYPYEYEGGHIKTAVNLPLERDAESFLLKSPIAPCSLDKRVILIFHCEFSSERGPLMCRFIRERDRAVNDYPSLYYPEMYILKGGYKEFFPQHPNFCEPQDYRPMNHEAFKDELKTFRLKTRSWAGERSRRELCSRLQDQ
T8 sequence (P30305 whole entry E488Q, the tested form may be a part): as the sequence (P30305 whole entry R496L) above, with E488Q, L496R counted along it
T9 sequence (P30305 whole entry F489A): as the sequence (P30305 whole entry R496L) above, with F489A, L496R counted along it
Sequence of M-phase inducer phosphatase 2 (Homo sapiens, UniProt P30305, Y542F) (P30305 whole entry Y542F): as the sequence (P30305 whole entry R496L) above, with L496R, Y542F counted along it
Sequence of M-phase inducer phosphatase 2 (Homo sapiens, UniProt P30305, M545A) (P30305 whole entry M545A): as the sequence (P30305 whole entry R496L) above, with L496R, M545A counted along it
Sequence of M-phase inducer phosphatase 2 (Homo sapiens, UniProt P30305, R558L) (P30305 whole entry R558L): as the sequence (P30305 whole entry R496L) above, with L496R, R558L counted along it
Sequence of M-phase inducer phosphatase 2 (Homo sapiens, UniProt P30305, R506L) (P30305 whole entry R506L, the tested form may be a part): as the sequence (P30305 whole entry R496L) above, with L496R, R506L counted along it
Sequence of M-phase inducer phosphatase 2 (Homo sapiens, UniProt P30305, E492Q) (P30305 whole entry E492Q): as the sequence (P30305 whole entry R496L) above, with E492Q, L496R counted along it

Row | Structure (SMILES) | inhibition [2] [%] | inhibition [3] [%] | pIC50 [4] | pIC50 [6] | pIC50 [7] | inhibition [8] [%] | further results
1 | Cc1ccc2[nH]cc(C3=C(O)C(O)=CC(=O)C3=O)c2c1 | 61 | 100 | 5.09 |  |  |  | inhibition [1]: 55%
2 | CC(C)=CCC/C(C)=C/CC/C(C)=C/Cc1c(Cl)cc(Cl)c2c(C3=C(O)C(O)=CC(=O)C3=O)c[nH]c12 |  |  |  |  |  |  | pKi [5]: 6.33
3 | O=C1C=C(O)C(=O)C(c2c[nH]c3c(OCc4ccccc4)cccc23)=C1O | 97 | 98 | 5.38 | 5.16 | 5.38 | 85 | 
4 | O=C1C=C(O)C(=O)C(c2c[nH]c3cc(Cl)ccc23)=C1O | 92 | 100 | 5.38 | 4.40 | 4.85 | 81 | 
5 | CC(C)(C)c1cccc2c(C3=C(O)C(O)=CC(=O)C3=O)c[nH]c12 | 33 | 93 | 5.14 | < 4.30 | 5.14 | 37 | 
6 | CC(C)=CCc1c(Cl)cc(Cl)c2c(C3=C(O)C(O)=CC(=O)C3=O)c[nH]c12 |  |  | 5.30 | 5.06 | 5.64 |  | pIC50 [9]: 5.07; pKi [10]: 6.37
7 | CC(C)=CCC/C(C)=C/CC/C(C)=C/Cc1cccc2c(C3=C(O)C(O)=CC(=O)C3=O)c[nH]c12 | 89 | 96 | 5.62 | 5.46 | 5.62 | 85 | pKi [11]: 6.19
8 | CC(C)=CCc1cccc2c(C3=C(O)C(O)=CC(=O)C3=O)c[nH]c12 | 99 | 100 | 5.39 | 4.82 | 5.25 | 84 | pIC50 [12]: 4.96; pIC50 [13]: 5.19; pIC50 [14]: 4.92; pIC50 [9]: 4.55; pIC50 [15]: < 4.30; pKi [10]: 6.19; pIC50 [16]: 4.48; pIC50 [17]: < 4.30; pIC50 [18]: 4.40; pIC50 [19]: 4.82; pIC50 [20]: 5.19; pIC50 [21]: 5.19
9 | O=C1C=C(O)C(=O)C(c2c(C3CC3)[nH]c3ccccc23)=C1O | 32 | 22 | 4.46 | < 4.30 | < 4.30 | 0 | 
10 | O=C1C=C(O)C(=O)C(c2c[nH]c3ccccc23)=C1O | 75 | 33 | 4.60 | 4.52 | 4.74 | 69 | pIC50 [22]: 4.12; pIC50 [23]: 4.74; pIC50 [24]: < 4.30; pIC50 [25]: 4.14; pIC50 [26]: 3.70; pKi [27]: 4.89; pIC50 [28]: 4.47
11 | O=C1C=C(O)C(=O)C(c2c[nH]c3c(-c4ccccc4)cccc23)=C1O | 92 | 99 | 5.60 | 4.57 | 5.60 | 91 | 
